Measured values published in ChEMBL document CHEMBL1157704, “Potent activity against K562 cells by polyamide-seco-CBI conjugates targeting histone H4 genes” (Bioorg Med Chem, 2010).
Active and inactive are the calls of the source.

Tests used:
K562 [1] = assay: Effect on HIST1H1D gene expression in human K562 cells assessed as change in mRNA transcript expression at 10 nM after 48 hrs by DNA microarray analysis relative to control; type: functional
Method in brief: (§1)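 Transcripts were profiled on Affymetrix GeneChip Human Gene 1.0 ST arrays in K562 cells treated at 10 nM. Treated cells were collected at 6, 12, 24 and 48 h; untreated controls were collected at 48 h. Transcripts changed at least twofold versus control were scored.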

K562 [2] = assay: Effect on LPHN3 gene expression in human K562 cells assessed as change in mRNA transcript expression at 10 nM after 48 hrs by DNA microarray analysis relative to control; type: functional
Method in brief: (§2)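 K562 CML cells (b3a2 Bcr-Abl) in standard ATCC-recommended culture, exposed once to 10 nM conjugate and harvested at 48 h. Untreated controls were also collected at 48 h. Transcripts were profiled on Human Gene 1.0 ST whole-genome oligonucleotide arrays, and each treated level was expressed relative to the untreated control, with a cutoff of at least twofold change.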

K562 [3] = assay: Effect on FER gene expression in human K562 cells assessed as change in mRNA transcript expression at 10 nM after 48 hrs by DNA microarray analysis relative to control; type: functional; method in brief: as §1
K562 [4] = assay: Effect on SUPT3H gene expression in human K562 cells assessed as change in mRNA transcript expression at 10 nM after 48 hrs by DNA microarray analysis relative to control; type: functional; method in brief: as §2
K562 [5] = assay: Effect on PITPNC1 gene expression in human K562 cells assessed as change in mRNA transcript expression at 10 nM after 48 hrs by DNA microarray analysis relative to control; type: functional; method in brief: as §2
K562 [6] = assay: Effect on PPP1R15A gene expression in human K562 cells assessed as change in mRNA transcript expression at 10 nM after 48 hrs by DNA microarray analysis relative to control; type: functional; method in brief: as §2
K562 [7] = assay: Effect on HIST1H3F gene expression in human K562 cells assessed as change in mRNA transcript expression at 10 nM after 48 hrs by DNA microarray analysis relative to control; type: functional; method in brief: as §1
K562 [8] = assay: Effect on HIST2H2AB gene expression in human K562 cells assessed as change in mRNA transcript expression at 10 nM after 48 hrs by DNA microarray analysis relative to control; type: functional; method in brief: as §2
K562 [9] = assay: Induction of apoptosis in human K562 cells assessed as early apoptotic cells at 125 nM after 48 hrs by annexin-V FITC and propidium iodide staining-based FACS analysis; type: functional
Method in brief: (§3)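 K562 cells were exposed to conjugate in culture medium for 48 h, then stained with annexin V-FITC plus propidium iodide. Cell populations were quantified by flow cytometry.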

K562 [10] = assay: Induction of apoptosis in human K562 cells assessed as late apoptotic cells at 125 nM after 48 hrs by annexin-V FITC and propidium iodide staining-based FACS analysis; type: functional; method in brief: as §3
K562 [11] = assay: Effect on HIST1H3B gene expression in human K562 cells assessed as change in mRNA transcript expression at 10 nM after 48 hrs by DNA microarray analysis relative to control; type: functional; method in brief: as §1
K562 [12] = assay: Effect on HIST1H4C gene expression in human K562 cells assessed as down-regulation of mRNA transcript expression at 10 nM after 48 hrs by DNA microarray analysis relative to control; type: functional; method in brief: as §1
K562 [13] = assay: Effect on TXNIP gene expression in human K562 cells assessed as change in mRNA transcript expression at 10 nM after 48 hrs by DNA microarray analysis relative to control; type: functional
Method in brief: (§4)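 K562 CML cells (b3a2 Bcr-Abl) kept under standard culture conditions were exposed to 10 nM conjugate and harvested at 6, 12, 24 and 48 h. Untreated controls were harvested at 48 h. Whole-transcript oligonucleotide microarray profiling was done, and changes of at least twofold versus control were scored.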

K562 [14] = assay: Induction of apoptosis in human K562 cells assessed as non-viable necrotic cells at 250 nM after 48 hrs by annexin-V FITC and propidium iodide staining-based FACS analysis; type: functional
Method in brief: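 Treated K562 cells […] stained with Annexin V-FITC/propidium iodide. Apoptosis was scored by two-dimensional flow cytometry at a core FACS facility.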

K562 [15] = assay: Effect on RNU5F gene expression in human K562 cells assessed as change in mRNA transcript expression at 10 nM after 48 hrs by DNA microarray analysis relative to control; type: functional; method in brief: as §2
K562 [16] = assay: Effect on LGALS12 gene expression in human K562 cells assessed as change in mRNA transcript expression at 10 nM after 48 hrs by DNA microarray analysis relative to control; type: functional; method in brief: as §2
K562 [17] = assay: Effect on PRG2 gene expression in human K562 cells assessed as change in mRNA transcript expression at 10 nM after 48 hrs by DNA microarray analysis relative to control; type: functional; method in brief: as §2
K562 [18] = assay: Effect on TCN1 gene expression in human K562 cells assessed as change in mRNA transcript expression at 10 nM after 48 hrs by DNA microarray analysis relative to control; type: functional; method in brief: as §2
K562 [19] = assay: Effect on CD226 gene expression in human K562 cells assessed as change in mRNA transcript expression at 10 nM after 48 hrs by DNA microarray analysis relative to control; type: functional; method in brief: as §1
K562 [20] = assay: Effect on NDUFS4 gene expression in human K562 cells assessed as change in mRNA transcript expression at 10 nM after 48 hrs by DNA microarray analysis relative to control; type: functional; method in brief: as §2
K562 [21] = assay: Effect on PYROXD1 gene expression in human K562 cells assessed as change in mRNA transcript expression at 10 nM after 48 hrs by DNA microarray analysis relative to control; type: functional; method in brief: as §2
K562 [22] = assay: Effect on HIST1H3J gene expression in human K562 cells assessed as change in mRNA transcript expression at 10 nM after 48 hrs by DNA microarray analysis relative to control; type: functional; method in brief: as §1
K562 [23] = assay: Effect on BAMBI gene expression in human K562 cells assessed as change in mRNA transcript expression at 10 nM after 48 hrs by DNA microarray analysis relative to control; type: functional; method in brief: as §1
K562 [24] = assay: Effect on TMEM126A gene expression in human K562 cells assessed as change in mRNA transcript expression at 10 nM after 48 hrs by DNA microarray analysis relative to control; type: functional; method in brief: as §4
K562 [25] = assay: Effect on HIST1H2BL gene expression in human K562 cells assessed as change in mRNA transcript expression at 10 nM after 48 hrs by DNA microarray analysis relative to control; type: functional; method in brief: as §1
K562 [26] = assay: Effect on MRPS28 gene expression in human K562 cells assessed as change in mRNA transcript expression at 10 nM after 48 hrs by DNA microarray analysis relative to control; type: functional; method in brief: as §2
K562 [27] = assay: Effect on LOC85391 gene expression in human K562 cells assessed as change in mRNA transcript expression at 10 nM after 48 hrs by DNA microarray analysis relative to control; type: functional; method in brief: as §2
[28] = tested on: histone H4c gene fragment DNA (human); assay: Binding affinity to 5'-ACGCCA-3' sequence of 223 bp human histone H4c gene fragment DNA assessed as DNA alkylating activity at 5 to 100 nM after 15 hrs by PAGE

CC(=O)Nc1cn(C)c(C(=O)Nc2cn(C)c(C(=O)NCCC(=O)Nc3cn(C)c(C(=O)NCCCC(=O)Nc4cc(C(=O)Nc5cn(C)c(C(=O)Nc6ccc7[nH]c(C(=O)N8CC(CCl)c9c8cc(O)c8ccccc98)cc7c6)n5)n(C)c4)n3)n2)n1 (stereo not drawn)
fold change (FC) (K562 [1]): >=2
fold change (FC) (K562 [2]): >=2
fold change (FC) (K562 [3]): >=2
fold change (FC) (K562 [4]): >=2
fold change (FC) (K562 [5]): >=2
fold change (FC) (K562 [6]): >=2
fold change (FC) (K562 [7]): >=2
fold change (FC) (K562 [8]): >=2
Activity (K562 [9]): 8.41%
Activity (K562 [10]): 9.21%
fold change (FC) (K562 [11]): >=2
fold change (FC) (K562 [12]): 2.86
fold change (FC) (K562 [13]): >=2
Activity (K562 [14]): 2.58%
fold change (FC) (K562 [15]): >=2
fold change (FC) (K562 [16]): >=2
fold change (FC) (K562 [17]): >=2
fold change (FC) (K562 [18]): >=2
fold change (FC) (K562 [19]): >=2
fold change (FC) (K562 [20]): >=2
fold change (FC) (K562 [21]): >=2
fold change (FC) (K562 [22]): >=2
fold change (FC) (K562 [23]): >=2
fold change (FC) (K562 [24]): >=2
fold change (FC) (K562 [25]): >=2
fold change (FC) (K562 [26]): >=2
fold change (FC) (K562 [27]): >=2
Activity [28]: Active
